A short description of data set [1]: Volume of distribution at steady state in mouse at 2 mg/kg, iv administered as single dose. The data set is classed as ADME, organism-based. Particulars: in vivo, read-out: Vdss. The gist of the method:
(§1)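 Mouse pharmacokinetics after a single intravenous dose of 2 mg/kg or a single oral dose of 10 mg/kg. Plasma parameters derived for each route; oral bioavailability calculated by comparing the two routes.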

Data set [2] deals with T1, Sodium/glucose cotransporter 2 (Homo sapiens, UniProt P31639).
T1 sequence (P31639 whole entry): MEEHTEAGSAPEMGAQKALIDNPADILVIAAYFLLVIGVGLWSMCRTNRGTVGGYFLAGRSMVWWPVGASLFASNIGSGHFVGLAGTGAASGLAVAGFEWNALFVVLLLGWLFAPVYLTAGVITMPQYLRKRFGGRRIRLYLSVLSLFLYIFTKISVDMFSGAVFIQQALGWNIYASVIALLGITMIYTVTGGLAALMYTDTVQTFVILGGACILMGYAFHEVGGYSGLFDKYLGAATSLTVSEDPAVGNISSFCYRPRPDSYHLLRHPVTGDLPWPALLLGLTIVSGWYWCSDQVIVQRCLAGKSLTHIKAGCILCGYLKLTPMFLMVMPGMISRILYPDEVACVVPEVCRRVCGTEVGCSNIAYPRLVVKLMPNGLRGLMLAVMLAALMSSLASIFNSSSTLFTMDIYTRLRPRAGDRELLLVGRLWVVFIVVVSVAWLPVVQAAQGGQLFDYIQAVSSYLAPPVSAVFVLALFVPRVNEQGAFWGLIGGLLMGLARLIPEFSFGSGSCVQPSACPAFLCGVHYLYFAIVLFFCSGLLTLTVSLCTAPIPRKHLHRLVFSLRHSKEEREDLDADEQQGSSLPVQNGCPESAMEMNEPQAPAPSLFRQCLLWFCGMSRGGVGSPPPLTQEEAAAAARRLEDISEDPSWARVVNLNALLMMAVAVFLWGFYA
Description: Inhibition of human full length SGLT2 expressed in NIH3T3 cells measured after 1 hr in presence of [14C]-methyl-alpha -D-glucopyranoside by scintillation counter method. The data set is classed as cell-based. Put shortly: (§2)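 Stable NIH3T3 lines from retroviral transduction of full-length hSGLT1 or hSGLT2 (pBABE-puro, 8 µg/mL polybrene, puromycin 2 µg/mL selection for 2 weeks). Cells plated 2 days ahead, 2 mmol/L sodium butyrate added day 2. Read by scintillation counting. Compound-free buffer served as negative control, sodium-free N-methyl-glucamine buffer as blank.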

Data set [3] is filed under the species Homo sapiens. In words: Selectivity ratio of IC50 for human full length SGLT1 to IC50 for human full length SGLT2. Put shortly:
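Ratio of IC50 at hSGLT1 to IC50 at hSGLT2, both from the [14C]methyl-α-D-glucopyranoside uptake assay in stably transfected NIH3T3 cells.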

Data set [4] can be described thus: AUCinfinity in mouse at 10 mg/kg, po administered as single dose. The data set is classed as ADME, organism-based. Details: dose 10 mg/kg, time infinity, route oral. Particulars: in vivo. The gist of the method:
as §1

For data set [5], the system named is Rattus norvegicus. Description: Effect on urine glucose concentration in Sprague-Dawley rat at 1 mg/kg, po administered as single dose measured after 24 hrs by glucose oxidase method (reference value: 0.28 +/- 0.16 mmol/L). The data set is classed as functional.
The nature of data set [6]: Half-life in mouse at 10 mg/kg, po administered as single dose. The data set is classed as ADME, organism-based. Particulars: in vivo. Put shortly:
as §1

Data set [7] concerns Mus musculus. In words: Effect on urine glucose excretion in C57BL/6J mouse at 1 mg/kg, po administered as single dose measured after 24 hrs assessed per 100 grams (reference value: 0.84 +/- 0.40 mg ). Type of data set: functional.
The nature of data set [8]: AUCinfinity in mouse at 2 mg/kg, iv administered as single dose. The data set is classed as ADME, organism-based. On the set-up: dose 2 mg/kg, route intravenous, time infinity. The settings on record: in vivo. Put shortly: as §1
A short description of data set [9]: Tmax in mouse at 10 mg/kg, po administered as single dose. Type of data set: ADME, organism-based. Particulars: in vivo. Put shortly: as §1
Data set [10] relates to Rattus norvegicus. Description: Effect on urinary volume in Sprague-Dawley rat at 1 mg/kg, po administered as single dose measured after 24 hrs (reference value: 24.17 +/- 7.11 mL). Type of data set: ADME, organism-based. Particulars: in vivo.
Data set [11] in a line: Clearance in mouse at 2 mg/kg, iv administered as single dose. Type of data set: ADME, organism-based. The settings on record: in vivo. Put shortly: as §1
Data set [12] is described as follows: AUClast in mouse at 10 mg/kg, po administered as single dose. The data set is classed as ADME, organism-based. Details: dose 10 mg/kg, time 0 - last, route oral. The settings on record: in vivo. The gist of the method:
as §1

Data set [13] has as its target T2, Sodium/glucose cotransporter 1 (Homo sapiens, UniProt P13866).
T2 sequence (P13866 whole entry): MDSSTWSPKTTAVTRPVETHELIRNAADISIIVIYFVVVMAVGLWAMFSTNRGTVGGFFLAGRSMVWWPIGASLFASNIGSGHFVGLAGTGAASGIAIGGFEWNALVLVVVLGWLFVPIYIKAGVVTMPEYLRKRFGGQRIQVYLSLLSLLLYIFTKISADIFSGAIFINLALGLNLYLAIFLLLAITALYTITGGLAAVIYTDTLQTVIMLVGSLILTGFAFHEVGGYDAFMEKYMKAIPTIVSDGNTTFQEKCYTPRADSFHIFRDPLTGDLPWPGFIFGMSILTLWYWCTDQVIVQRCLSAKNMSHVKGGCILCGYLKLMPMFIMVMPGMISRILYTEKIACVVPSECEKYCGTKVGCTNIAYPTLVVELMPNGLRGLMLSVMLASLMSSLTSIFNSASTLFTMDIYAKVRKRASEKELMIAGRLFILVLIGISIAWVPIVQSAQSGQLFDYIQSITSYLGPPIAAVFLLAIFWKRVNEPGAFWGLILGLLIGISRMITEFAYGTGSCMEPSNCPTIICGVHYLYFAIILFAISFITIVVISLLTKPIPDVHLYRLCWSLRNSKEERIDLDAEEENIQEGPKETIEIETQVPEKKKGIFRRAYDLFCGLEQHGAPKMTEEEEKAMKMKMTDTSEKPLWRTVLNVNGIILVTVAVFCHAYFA
Description: Inhibition of human full length SGLT1 expressed in NIH3T3 cells measured after 1 hr in presence of [14C]-methyl-alpha -D-glucopyranoside by scintillation counter method. The data set is classed as cell-based. Put shortly:
as §2

A short description of data set [14]: AUClast in mouse at 2 mg/kg, iv administered as single dose. Type of data set: ADME, organism-based. Details: dose 2 mg/kg, route intravenous, time 0 - last. The settings on record: in vivo. The gist of the method:
as §1

The nature of data set [15]: Oral bioavailability in mouse at 10 mg/kg administered as single dose. The data set is classed as ADME, organism-based. Particulars: in vivo. The gist of the method: as §1
Data set [16] can be described thus: Mean residence time infinity in mouse at 2 mg/kg, iv administered as single dose. Type of data set: ADME, organism-based. Particulars: in vivo. Put shortly:
as §1

Data set [17] is described as follows: Cmax in mouse at 10 mg/kg, po administered as single dose. The data set is classed as ADME, organism-based. On the set-up: dose 10 mg/kg, route oral. The settings on record: in vivo. The gist of the method: as §1
For data set [18], the system named is Mus musculus. Description: Effect on urinary volume in C57BL/6J mouse at 1 mg/kg, po administered as single dose measured after 24 hrs (reference value: 1.24 +/- 0.45 mL). The data set is classed as ADME, organism-based. The settings on record: in vivo.
Data set [19] concerns Mus musculus. Description: Hypoglycemic activity in orally dosed C57BL/6J mouse assessed as glucose tolerance improvement administered as single dose measured after 120 mins post glucose challenge by OGTT. Type of data set: functional, organism-based. Put shortly: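 Male mice fasted overnight (14 h), then gavaged with 1 or 3 mg/kg or vehicle (0.9% NaCl, 0.5% methyl cellulose); n = 8. Glucose 3 g/kg given by gavage 2 h later. Blood glucose taken at -120, 0, 15, 30, 60, 90 and 120 min. AUC0-2 h by trapezoidal rule; t-test against vehicle.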

Data set [20] relates to Rattus norvegicus. Description: Effect on urine glucose excretion in Sprague-Dawley rat 1 mg/kg, po administered as single dose measured after 24 hrs assessed per 100 grams (reference value: 0.51 +/- 0.40 mg). The data set is classed as functional.
Data set [21] can be described thus: Mean residence time infinity in mouse at 10 mg/kg, po administered as single dose. The settings on record: in vivo. The data set is classed as ADME, organism-based. The gist of the method:
as §1

In data set [22] the test system is Mus musculus. Description: Effect on urine glucose concentration in C57BL/6J mouse at 1 mg/kg, po administered as single dose measured after 24 hrs by glucose oxidase method (reference value: 0.74 +/- 0.14 mmol/L). The data set is classed as functional.
Data set [23] is described as follows: Half-life in mouse at 2 mg/kg, iv administered as single dose. Type of data set: ADME, organism-based. Particulars: in vivo. Put shortly: as §1

Regarding `CCc1ccc(Cc2cc3c(cc2C)CO[C@]32O[C@H](C)[C@@H](O)[C@H](O)[C@H]2O)s1`, the Vd in data set [1] stood at 10.1 L/kg. Besides, the IC50 (in general, the concentration that inhibits the measured activity by half) in [2] was 0.0045 µM; in data set [13] it was 1 µM. In data set [3], the Ratio IC50 was determined as 216. Besides, the AUC(0-inf) (usually total exposure, with the tail of the curve extrapolated) in data set [4] came out at 5.58 µg·h/mL; in data set [8], 2.32 µg·h/mL. Besides, the Activity is 93.8 mmol/L in data set [5]; 110.53 mg in [7]; 24.67 mL in [10]; 1.21 mL in data set [18]; “Dose-dependent effect” in data set [19]; 134.23 mg in [20]. Besides, the Activity in data set [22] is reported as 92.99 mmol/L. The half-life (in general, the time needed for the level to fall by half in the phase considered) in data set [6] is 5.95 h; in data set [23] it was 10.8 h. The Tmax (usually the time from dosing to the highest level) in data set [9] amounted to 0.33 h. Also, the clearance (usually a measure of how efficiently the substance is removed, as volume per time) in data set [11] was determined as 1.19 L/h/kg. Also, the results for the AUC(0-t) in data set [12] and in [14] were 3.01 µg·h/mL and 1.13 µg·h/mL, respectively. Further, the bioavailability – broadly, the share of a dose that reaches the circulation, judged against a reference dose that is usually intravenous – in data set [15] turned out to be 53.4%. Also, the results for the MRT inf in data set [16] and in [21] were 13.1 h and 8.9 h, respectively. Also, the Cmax (in general, the peak of the concentration-time curve) in data set [17] was found to be 0.74 µg/mL.

Values taken from ChEMBL document CHEMBL4364314, “Design, synthesis and biological evaluation of 6-deoxy O-spiroketal C-arylglucosides as novel renal sodium-dependent glucose cotransporter 2 (SGLT2) inhibitors for the treatment of type 2 diabetes” (Eur J Med Chem, 2019).
